High-throughput results as filed in PubChem BioAssay.
CYP2C19 act: cytochrome P450 2C19 (human) activation | recombinant CYP2C19, luciferin-H EGE luminescence; stronger effect = higher value; 0 = fully inhibited enzyme, 1 = untreated enzyme | P33261 | AID 1025 | 96,000 tested, under 10 active | activation factor at 5 µM;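 active means activation factor of at least 2 at 5 µM in the primary screen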;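 further: 0 = wells with 2.5 mM tranylcypromine and 1 = vehicle-only wells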
Target sequence (P33261 whole entry, looked up): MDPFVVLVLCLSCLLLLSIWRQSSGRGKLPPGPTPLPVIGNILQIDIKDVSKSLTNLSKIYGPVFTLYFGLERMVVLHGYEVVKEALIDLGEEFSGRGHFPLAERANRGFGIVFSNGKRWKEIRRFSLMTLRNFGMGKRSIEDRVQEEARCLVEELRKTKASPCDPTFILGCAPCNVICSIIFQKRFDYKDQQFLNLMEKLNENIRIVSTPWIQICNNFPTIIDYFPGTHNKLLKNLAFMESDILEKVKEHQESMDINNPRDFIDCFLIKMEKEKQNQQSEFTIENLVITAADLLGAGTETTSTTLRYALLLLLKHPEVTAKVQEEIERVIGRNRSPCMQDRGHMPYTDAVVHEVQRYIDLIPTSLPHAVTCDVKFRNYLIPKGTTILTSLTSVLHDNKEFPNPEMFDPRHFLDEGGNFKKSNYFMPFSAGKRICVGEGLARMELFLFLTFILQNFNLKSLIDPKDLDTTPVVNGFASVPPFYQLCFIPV
CYP2C9 act: activators of human CYP2C9; 1.4% of 96,000 active; P11712; recombinant CYP2C9, luciferin-H conversion, luminescence; stronger effect = higher value; factor 1 = untreated enzyme, 0 = blocked; activation factor at 5 µM; AID 1024;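 active means activation factor of 2 or more for CYP2C9 at a 5 µM dose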;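 further: 0 = sulfaphenazole-blocked wells and 1 = vehicle-only wells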
E coli WT exp: blocks growth of wild type E. coli BW25113; OD600 absorbance; growth inhibition, % at 100 µM; 0.15% of 98,000 active;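 active means growth inhibition above about 50% at one test dose, limit read from the data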;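 further: growth measured after 20 h incubation at 37 °C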
tolC growth inh: growth inhibitors of E. coli BW25113 tolC mutant. OD615. growth inhibition, % at 10 µM (by protocol). 2.2% of 65,000 active;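 active means growth inhibition at or above a cutoff equal to the mean over every tested compound plus 3 SD, cut at about 60% in these data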;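 further: growth measured after 20 h incubation at 37 °C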
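Test system – E. coli BW25113 ΔtolC::kan, tolC deletion mutant strain · Detection – OD at 615 nm · Buffer or medium – LB with kanamycin 50 µg/mL · Times – 20 h compound exposure of bacteria at 37 °C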
CYP2C9 inh: human CYP2C9 inhibition. 20% of 96,000 active. P11712. CYP2C9 Supersomes, luciferin-H conversion, luminescence. inhibition, % at 5 µM. AID 777;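 active means blocking of liver enzyme CYP2C9 beyond about 50% at 5 µM, limit read from the data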
CYP2C19 inhib: inhibitors of human CYP2C19; inhibition, % at 5 µM; CYP2C19 Supersomes, luciferin-H EGE luminescence, 30 min; AID 778; 21% of 96,000 active;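 active means CYP2C19 inhibition above a set limit at 5 µM in the primary screen, cut at about 50% in these data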;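 further: plate controls were negative control wells for no effect and 2.5 mM tranylcypromine positive control for full effect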
Starred values were filed as active, the others as inactive; · = not tested or not shown. Most compounds without a hit are left out; they make up all but 29% or so of the library.

SMILES	CYP2C19 act	CYP2C9 act	E coli WT exp	tolC growth inh	CYP2C9 inh	CYP2C19 inhib
CCn1c2ccccc2c2cc(NC(=O)CSc3nnc(-c4cccc(Cl)c4)o3)ccc21	0.5	0.6	-8	·	39	47
O=Cc1cccc(OC(=O)c2ccc(Cl)cc2Cl)c1	1	1.1	3	·	-11	-4
CN(CC(=O)O/N=C(\N)c1ccc([N+](=O)[O-])cc1)S(=O)(=O)c1ccc2ccccc2c1	0.9	2.3*	-2	·	-133	10
Cc1ccc(SCCCn2cncn2)cc1	0.2	0.7	1	-22	31	84*
CCOCCCNC(=O)C(NC(=O)c1cnccn1)c1ccc(OC)cc1 (stereo not given)	0.7	0.8	4	-12	15	32
O=C(NC12CC3CC(CC(C3)C1)C2)c1ccc(S(=O)(=O)N2CCOCC2)cc1	1.1	1	4	-3	0	-6
O=C(CSc1nnnn1-c1ccccc1)CSc1nnnn1-c1ccccc1	0	0.3	-6	31	72*	98*
COC(=O)c1[nH]c2cccc(OC)c2c1NC(=O)CN1CC2(C)CC1CC(C)(C)C2 (stereo not given)	1	1	-4	62*	-1	2
CC(C)n1nc(C(=O)OCC(=O)c2c[nH]c3ccccc23)c2ccccc2c1=O	0.8	0.8	-4	·	22	18
CCC(c1nnnn1CCOC)N1CCN(C(=O)c2ccco2)CC1 (stereo not given)	0.7	0.9	2	-26	10	27
Cc1noc(C)c1S(=O)(=O)N1CCN(C(c2ccccc2)c2ccc(Cl)cc2)CC1 (stereo not given)	0.2	0.2	-9	0	77*	75*
CCn1c(SCC(=O)c2[nH]c(C)c(C(C)=O)c2C)nnc1-c1ccccc1	0.2	0.7	1	·	27	77*
COc1cccc(-c2cc(C(=O)N3CC4(C)CC3CC(C)(C)C4)no2)c1 (stereo not given)	1	0.9	-9	80*	9	-3
COCc1c(C(N)=O)nnn1-c1nonc1N	1	1	9	-26	0	4
C=CCSc1nc2sc(C)c(C)c2c(=O)[nH]1	·	·	-4	8	·	·
CCOC(=O)N1CCN(c2nc(N(c3ccccc3)c3ccccc3)nc(-n3ccnc3)n2)CC1	·	·	·	66*	·	·
CCC(=O)N1N=C(c2ccc(NS(C)(=O)=O)cc2)CC1c1ccc(C)cc1 (stereo not given)	0.7	0.6	0	·	42	29
COc1cccc(N(CC(=O)NCc2cccnc2)S(C)(=O)=O)c1	0.6	0.9	-10	-11	11	44
O=S(=O)(Cc1ccccc1)N1CCCCCC1	0.3	1	4	4	-5	66*
Cc1cc(C)cc(NC(=O)C2CCCN2C(=O)Oc2ccccc2)c1 (stereo not given)	0.3	0.3	3	·	67*	66*
CCOC(=O)c1c(C)oc2c1cc(O)c1ccccc12	0.7	0.3	4	-9	73*	33
CCOC(=O)c1c(-c2ccc(C)o2)csc1NC(=O)COC(=O)c1ccc(NC(N)=O)cc1	0.9	0.1	-12	·	91*	11
COc1cc(C2N=C(c3ccccc3)NO2)cc(Br)c1O (stereo not given)	0.1	1.1	-6	6	-7	87*
CCC(=O)N/C(=N\OCc1ccc(F)cc1)c1nonc1NC(=O)CC	0.3	0.9	-2	·	12	65*
CC(C)Cn1c(CN2C(=O)c3ccccc3C2=O)nc2ccccc2c1=O	0.9	0.7	-10	-3	29	6
SMILES	CYP2C19 act	CYP2C9 act	E coli WT exp	tolC growth inh	CYP2C9 inh	CYP2C19 inhib
Cc1cc(Cl)ccc1NC(=S)NCc1ccc(Cl)cc1	0.5	0.5	-2	·	52*	52*
NC(=O)CSc1ncc(-c2ccccc2)[nH]1	1.3	1.2	9	-5	-17	-27
CC(=O)NC1C(=O)N(C)c2ccc(Br)cc21 (stereo not given)	1.1	1	4	·	-1	-5
COc1ccc(S(=O)(=O)N(CC(=O)N/N=C/c2cccs2)c2ccc(C)cc2)cc1OC	0	0.5	2	·	47	99*
CC1CC(N(C(=O)c2ccccc2Cl)c2ccccc2)c2ccccc2N1 (stereo not given)	0.9	0.9	-7	·	10	7
Cc1onc(-c2ccccc2Cl)c1C(=O)Nc1ccc(CN2CCCC2)cc1	0.5	0.5	-4	-3	49	49
Cc1csc(SCCN2C(=O)c3ccccc3C2=O)n1	0.2	0.3	-10	-6	71*	82*
CCC(C(=O)NCCN1CCN(C)CC1)n1c(C)c2cnn(-c3ccccc3)c(=O)c2c1C (stereo not given)	0.8	0.8	-1	-14	19	20
COCCn1c(SCC#N)nnc1-c1ccccc1	0.6	0.7	5	-1	30	36
CC1CC(=O)N(CC(=O)NCc2ccc3c(c2)OCO3)c2ccccc2S1 (stereo not given)	0	0.6	1	-5	42	100*
COC(=O)C1(CO)NC(c2cccs2)C2C(=O)N(c3ccccc3)C(=O)C21 (stereo not given)	1.1	0.9	1	-16	6	-5
CCSc1ccc(NC(=O)c2cccnc2)cc1	1	0.9	4	·	12	-2
COc1ccc(NC(=O)C23CCC(C)(C(=O)C2)C3(C)C)cc1 (stereo not given)	0.9	1	7	-5	2	8
Cc1cccc(NC(=O)c2ccc(S(=O)(=O)N(C)C)cc2)c1	1.2	1.1	8	18	-7	-17
Cc1cc(NS(=O)(=O)c2ccc(NC(=O)C(C)Oc3ccc(Cl)cc3)cc2)no1 (stereo not given)	1	1.1	8	·	-10	-3
O=C(CSc1ccc2c(c1)OCCO2)Nc1ccc2c(c1)OCO2	0	0.1	0	·	92*	100*
CCOc1ccccc1-c1nc(C(N)=O)c2[nH]c(=O)n(-c3cccc(C)c3)c2n1	0.5	0.4	11	46	64*	48
Cc1nc(CC(=O)c2c(C)cc(O)cc2O)cs1	0.7	0.6	1	-6	42	35
COc1cccc(NS(=O)(=O)c2ccc3c(c2)n(C)c(=O)c(=O)n3C)c1	0.6	0.5	2	-11	50	35
O=C(Cc1c(O)c2ccccc2[nH]c1=O)NC1CCCCCCC1	0.9	0.9	1	30	11	9
CSc1ccccc1C(=O)Nc1cccc(C(C)O)c1 (stereo not given)	1	1.1	6	4	-12	0
CCc1nnc(NC(=O)c2ccc(S(=O)(=O)N(CC)CC)cc2)s1	·	·	-14	4	·	·
Cc1ccc(N2CCN(C(=O)C3CCN(S(=O)(=O)c4cccc5nsnc45)CC3)CC2C)cc1 (stereo not given)	·	·	·	-4	·	·
CCC(=O)N(C)/C=C1\Sc2ccccc2C1=O	0.8	0.9	3	·	10	20
CCOc1ccc(-c2nc(-c3ccccc3C)no2)cc1	0.7	1.3	·	-1	-27	26
Cc1cccc(C)c1NC(=O)C(c1ccc([N+](=O)[O-])cc1)N1CCCCC1 (stereo not given)	1	1.1	-4	·	-9	0
Cc1cc(C)c2nc(-c3ccccn3)cc(C(=O)Nc3cc(C)on3)c2c1	0.9	0.5	-3	-6	46	15
